The structures appear in SMILES notation. Unmarked numbers belong to inactive results. For some assays here: Results with a measured potency or affinity are listed apart. Active and inactive are the calls of the source.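 Rule for the calls, unless noted: active = active in primary screen and both duplicates, each dropping signal beyond three positive-control SD with fluorescence still positive; inactive = the rest.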

The target in one test is Short transient receptor potential channel 4 (Mus musculus) (UniProt Q9QUQ5). Kind of test: block of DAMGO-driven TRPC4 calcium entry – cell-based, HEK293 TRPC4/mu-opioid, Fluo-4 calcium, dose response (AID 434942;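 active = primary screen inhibitor hit that blocks the TRPC4 channel at some tested dose, yielding a dose curve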). To be noted: HEK293 TRPC4/mu-opioid cells, DAMGO-evoked Fluo-4 calcium ratio; series mostly up to 20 µM; ratio response (lower = inhibition): at the top concentration.
Short transient receptor potential channel 4 (Mus musculus), sequence (Q9QUQ5 whole entry, looked up): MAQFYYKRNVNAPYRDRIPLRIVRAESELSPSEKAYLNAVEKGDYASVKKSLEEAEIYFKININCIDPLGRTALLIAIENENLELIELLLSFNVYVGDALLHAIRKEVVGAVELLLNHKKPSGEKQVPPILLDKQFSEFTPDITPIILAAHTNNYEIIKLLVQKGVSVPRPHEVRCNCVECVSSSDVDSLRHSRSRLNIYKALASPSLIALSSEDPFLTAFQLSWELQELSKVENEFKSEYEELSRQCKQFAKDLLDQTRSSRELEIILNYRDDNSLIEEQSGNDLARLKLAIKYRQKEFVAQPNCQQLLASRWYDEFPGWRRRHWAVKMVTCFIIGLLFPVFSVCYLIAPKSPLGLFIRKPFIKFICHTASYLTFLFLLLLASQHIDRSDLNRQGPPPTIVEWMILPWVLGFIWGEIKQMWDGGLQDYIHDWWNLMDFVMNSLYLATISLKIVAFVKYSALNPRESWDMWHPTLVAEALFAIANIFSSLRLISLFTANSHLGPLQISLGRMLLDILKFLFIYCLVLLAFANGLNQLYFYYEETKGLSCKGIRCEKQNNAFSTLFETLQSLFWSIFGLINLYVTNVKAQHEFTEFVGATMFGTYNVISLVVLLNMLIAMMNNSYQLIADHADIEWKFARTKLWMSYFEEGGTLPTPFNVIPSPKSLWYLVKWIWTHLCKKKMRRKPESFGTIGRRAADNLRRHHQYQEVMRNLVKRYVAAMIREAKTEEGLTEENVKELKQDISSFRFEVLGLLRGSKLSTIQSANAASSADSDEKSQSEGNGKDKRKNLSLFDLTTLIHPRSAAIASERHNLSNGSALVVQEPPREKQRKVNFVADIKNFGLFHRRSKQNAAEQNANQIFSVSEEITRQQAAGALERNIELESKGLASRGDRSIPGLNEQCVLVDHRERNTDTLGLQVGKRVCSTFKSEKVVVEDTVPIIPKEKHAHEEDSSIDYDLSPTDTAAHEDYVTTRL
`Cc1cc(N2CCCCC2)nc(NCc2ccccc2)n1`: the “ratio response (lower = inhibition)” value was 8.19.
Same read-out and setting: to `COCCNC(=O)/C(C#N)=C/c1cc(C(C)C)c(OC)cc1C` belongs 99.6; to `CCN1CCN(c2ccc(S(=O)(=O)N3CCCCC3)cc2NC(=O)COc2cc(C)ccc2Cl)CC1`, 133.
The same measure, in the same setting: to `FC(F)(F)COc1nc(N2CCCCC2)nc(N2CCNCC2)n1` belongs 69.5; to `CCSc1nnc([C@H](Cc2c[nH]c3ccccc23)NC(=O)OC(C)(C)C)o1`, 59.3.
`COc1ccc(/C=C(\C#N)C(=O)N2CCOCC2)cc1Br`: the “ratio response (lower = inhibition)” value is 166.
For `N#Cc1ccc(OCC(O)CN2CCN(c3ncc(C(F)(F)F)cc3Cl)CC2)cc1` (stereo not given), the “ratio response (lower = inhibition)” value is 108.
The same measure, in the same setting: to `CCCC1=C(C(=O)OCC)C(c2cc(Cl)cc(OC)c2OCC(=O)OCC)NC(=O)N1` (stereo not given) belongs 77.1; to `CCCCCc1ccc(OCCCC[n+]2ccccc2)c(CCCCC)c1`, 26.9; to `CC(C)(C)c1ccccc1OCCCCCn1ccnc1`, 37.1.
Still for that read-out and setting: to `CCOC(=O)COc1cc(-n2c(=S)[nH]c3ccccc3c2=O)c(Cl)cc1Cl` belongs -4.32.
Take `CCCCc1nc(N2CCOCC2)c(C#N)c2c1CCCC2`: the “ratio response (lower = inhibition)” value is 11.
The same measure, in the same setting: to `CCN1CCN(c2ccc(NC(=O)CCc3c(C)nc4c(-c5ccc(F)cc5)c(C)nn4c3C)cc2)CC1` belongs 28.4; to `CCOc1cc(/C=C(\C#N)C(=O)Nc2cccc(C(=O)O)c2)cc(Br)c1OC(=O)c1ccc(OC)cc1`, 13.9.
Still for that read-out and setting: to `COc1ccc(Cl)c2sc(N(CCN(C)C)C(=O)c3ccc4c(c3)OCCO4)nc12` belongs 111; to `CCCCN1C(=O)C(=O)N(CC(=O)Nc2cc(OCC)c(N3CCOCC3)cc2OCC)C1=O`, 82.7.
In the case of `CN(C)CCOc1ccc2ccccc2c1`, the “ratio response (lower = inhibition)” value was 116.
Consider `CCCn1c(NCc2cc(OC)ccc2OC)nc2ccccc21`, for which the “ratio response (lower = inhibition)” value is 19.2.
As for `COC(=O)c1ccc(NC(=O)CCN2CCN(Cc3ccccc3)CC2)cc1`, the “ratio response (lower = inhibition)” value was 40.1.
On the same count and under the same terms, to `Cn1c(=O)c2c(nc(SCCN3CCCCC3)n2Cc2ccccc2)n(C)c1=O` belongs 100.
The same measure, in the same setting: to `O=C(NCc1ccccc1Cl)/C(=C\c1cccnc1)NC(=O)c1ccccc1` belongs 24.5.
The same measure, in the same setting: to `COC(=O)[C@@]12CCCN1[C@H](c1ccc(-c3ccc(OC)cc3)cc1)[C@@H]1C(=O)N(C)C(=O)[C@@H]12` belongs 97.9; to `COc1ccc(-c2cc(C(F)(F)F)nc(N3CCN(C)CC3)n2)cc1`, 95.3; to `CCOc1ccc(NS(=O)(=O)c2ccc(NC(=S)NC(=O)CC(C)C)cc2)cc1`, 67.7.
Take `CCCN(CCC)CCCNC(=O)c1cc2c(=O)n(C)c3ccccc3c2n1C`: the “ratio response (lower = inhibition)” value is 85.9.
For `COc1ccc(CNCC(O)(c2ccccc2)c2ccccc2)cc1OC`, the “ratio response (lower = inhibition)” value is 23.3.
The same measure, in the same setting: to `CCOc1cc2[nH]c(=S)n(C3CC3)c(=O)c2cc1OCC` belongs 2.13; to `CCOC(=O)c1c(C(F)(F)C(F)(F)C(F)(F)C(F)(F)F)n[nH]c1C`, 27.5.
The same measure, in the same setting: to `Cn1c(=O)cc(OCCCC(=O)NCCCN2CCN(Cc3ccccc3)CC2)c2ccccc21` belongs 85.3; to `CC(=O)C1=C(O)C(=O)N(Cc2ccco2)C1c1ccc2c(c1)OCO2` (stereo not given), 44.4; to `CCc1cc2c(SCC(=O)N(C)C3CCS(=O)(=O)C3)ncnc2s1` (stereo not given), 152.
As for `OC(CNCC1CCCO1)Cn1c2ccc(Br)cc2c2cc(Br)ccc21` (stereo not given), the “ratio response (lower = inhibition)” value is 140.
Same read-out and setting: to `CCN1CCN(c2ccc(S(=O)(=O)N3CCCCC3)cc2NC(=O)c2cccc(F)c2)CC1` belongs 114; to `COC(=O)/C=C1\SC(=NC(=O)c2cccc(Cl)c2)NC1=O`, 15.1.
Regarding `CCCc1ccc(OCc2ccc(C(=O)N3CCCC3)o2)cc1`, the “ratio response (lower = inhibition)” value is 36.
Consider `Cc1ccc(-c2csc3ncnc(NCCN4CCOCC4)c23)cc1`, for which the “ratio response (lower = inhibition)” value is 21.4.
On to `Cn1c(=O)n(CCCO)c(=O)c2c1nc1n2CCCN1Cc1ccccc1`, for which the “ratio response (lower = inhibition)” value is 75.6.
On the same count and under the same terms, to `O=C(NC1CC1)c1ccc2c(c1)N(Cc1ccc(Cl)cc1)CCS2` belongs 23.1; to `O=C(COc1ccccc1-c1ccccc1)NCc1ccco1`, 13.9; to `CCOc1ccc2nc(NCCNC(=O)C3CC3)c(C)cc2c1`, 18.1.

The target of a further test is Short transient receptor potential channel 6 (Mus musculus) (UniProt Q61143). Kind of test: TRPC6 blockade by TRPC4 inhibitor hits – cell-based, HEK293, membrane potential dye, duplicate, selectivity assay for TRPC4 inhibitor project, confirmation (AID 434948). To be noted: HEK293 TRPC6, membrane potential dye fluorescence, at 10 µM, stimulated with maximal-effect acetylcholine; active compounds read high. A digest of the protocol: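 Material – TRPC6-expressing HEK293 cells · Repeats – two replicates · Read-out basis – control-normalized integrated fluorescence ratio · Schedule – 45 min RT dye load, 110 s compound, 110 s agonist read · Reagent – acetylcholine at maximal (ECmax) concentration, added after compound · Detection – kinetic fluorescence of membrane potential dye with 5 s baseline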
Short transient receptor potential channel 6 (Mus musculus), sequence (Q61143 whole entry, looked up): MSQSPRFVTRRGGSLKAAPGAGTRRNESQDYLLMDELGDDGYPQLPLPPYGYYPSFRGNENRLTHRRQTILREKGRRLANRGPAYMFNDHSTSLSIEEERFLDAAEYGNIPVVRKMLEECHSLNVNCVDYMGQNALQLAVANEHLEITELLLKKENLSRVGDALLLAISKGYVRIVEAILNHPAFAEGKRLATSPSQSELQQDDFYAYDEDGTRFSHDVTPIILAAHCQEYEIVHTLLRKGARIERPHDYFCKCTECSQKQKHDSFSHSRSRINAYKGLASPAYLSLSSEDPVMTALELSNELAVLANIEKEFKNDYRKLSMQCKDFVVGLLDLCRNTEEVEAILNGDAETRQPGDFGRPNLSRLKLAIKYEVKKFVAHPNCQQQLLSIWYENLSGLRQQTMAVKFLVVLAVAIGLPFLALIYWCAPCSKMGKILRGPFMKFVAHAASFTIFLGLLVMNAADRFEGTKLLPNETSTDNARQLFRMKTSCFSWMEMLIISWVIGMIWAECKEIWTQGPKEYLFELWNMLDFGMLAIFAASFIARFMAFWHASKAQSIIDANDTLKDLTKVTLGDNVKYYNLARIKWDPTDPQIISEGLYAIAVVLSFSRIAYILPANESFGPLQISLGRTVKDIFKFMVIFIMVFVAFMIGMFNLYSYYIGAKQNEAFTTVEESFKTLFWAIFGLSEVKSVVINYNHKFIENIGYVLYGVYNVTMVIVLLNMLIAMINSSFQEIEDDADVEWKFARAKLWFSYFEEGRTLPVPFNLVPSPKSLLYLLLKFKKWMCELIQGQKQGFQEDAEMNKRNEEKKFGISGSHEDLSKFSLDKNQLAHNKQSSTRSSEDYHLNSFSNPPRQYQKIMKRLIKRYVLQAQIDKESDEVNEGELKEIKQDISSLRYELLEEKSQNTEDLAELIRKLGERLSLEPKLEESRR
As to `Cc1cc(N2CCCCC2)nc(NCc2ccccc2)n1`, the outcome was inactive.
With `COCCNC(=O)/C(C#N)=C/c1cc(C(C)C)c(OC)cc1C`, the result was inactive.
The same measure, in the same setting: to `CCN1CCN(c2ccc(S(=O)(=O)N3CCCCC3)cc2NC(=O)COc2cc(C)ccc2Cl)CC1` belongs “inactive”.
Regarding `FC(F)(F)COc1nc(N2CCCCC2)nc(N2CCNCC2)n1`, the result was inactive.
For the molecule `CCSc1nnc([C@H](Cc2c[nH]c3ccccc23)NC(=O)OC(C)(C)C)o1`, the result was inactive.
For `COc1ccc(/C=C(\C#N)C(=O)N2CCOCC2)cc1Br`, the molecule was classed as inactive.
On the same count and under the same terms, to `N#Cc1ccc(OCC(O)CN2CCN(c3ncc(C(F)(F)F)cc3Cl)CC2)cc1` (stereo not given) belongs “inactive”; to `CCCC1=C(C(=O)OCC)C(c2cc(Cl)cc(OC)c2OCC(=O)OCC)NC(=O)N1` (stereo not given), “inactive”; to `CCCCCc1ccc(OCCCC[n+]2ccccc2)c(CCCCC)c1`, “inactive”.
Still for that read-out and setting: to `CC(C)(C)c1ccccc1OCCCCCn1ccnc1` belongs “inactive”; to `CCOC(=O)COc1cc(-n2c(=S)[nH]c3ccccc3c2=O)c(Cl)cc1Cl`, “inactive”; to `CCCCc1nc(N2CCOCC2)c(C#N)c2c1CCCC2`, “inactive”.
Still for that read-out and setting: to `CCN1CCN(c2ccc(NC(=O)CCc3c(C)nc4c(-c5ccc(F)cc5)c(C)nn4c3C)cc2)CC1` belongs “inactive”.
Regarding `CCOc1cc(/C=C(\C#N)C(=O)Nc2cccc(C(=O)O)c2)cc(Br)c1OC(=O)c1ccc(OC)cc1`, the outcome was inactive.
Take `COc1ccc(Cl)c2sc(N(CCN(C)C)C(=O)c3ccc4c(c3)OCCO4)nc12`: the molecule was called inactive.
The same measure, in the same setting: to `CCCCN1C(=O)C(=O)N(CC(=O)Nc2cc(OCC)c(N3CCOCC3)cc2OCC)C1=O` belongs “inactive”.
As for `CN(C)CCOc1ccc2ccccc2c1`, the outcome was inactive.
In the case of `CCCn1c(NCc2cc(OC)ccc2OC)nc2ccccc21`, the molecule was called inactive.
For `COC(=O)c1ccc(NC(=O)CCN2CCN(Cc3ccccc3)CC2)cc1`, the result was inactive.
As to `Cn1c(=O)c2c(nc(SCCN3CCCCC3)n2Cc2ccccc2)n(C)c1=O`, the outcome was inactive.
Consider `O=C(NCc1ccccc1Cl)/C(=C\c1cccnc1)NC(=O)c1ccccc1`, for which the molecule was called inactive.
Same read-out and setting: to `COC(=O)[C@@]12CCCN1[C@H](c1ccc(-c3ccc(OC)cc3)cc1)[C@@H]1C(=O)N(C)C(=O)[C@@H]12` belongs “inactive”.
On the same count and under the same terms, to `COc1ccc(-c2cc(C(F)(F)F)nc(N3CCN(C)CC3)n2)cc1` belongs “inactive”.
On the same count and under the same terms, to `CCOc1ccc(NS(=O)(=O)c2ccc(NC(=S)NC(=O)CC(C)C)cc2)cc1` belongs “inactive”; to `CCCN(CCC)CCCNC(=O)c1cc2c(=O)n(C)c3ccccc3c2n1C`, “inactive”; to `COc1ccc(CNCC(O)(c2ccccc2)c2ccccc2)cc1OC`, “inactive”.
Turning to `CCOc1cc2[nH]c(=S)n(C3CC3)c(=O)c2cc1OCC`, the molecule was called inactive.
The same measure, in the same setting: to `CCOC(=O)c1c(C(F)(F)C(F)(F)C(F)(F)C(F)(F)F)n[nH]c1C` belongs “inactive”; to `Cn1c(=O)cc(OCCCC(=O)NCCCN2CCN(Cc3ccccc3)CC2)c2ccccc21`, “inactive”; to `CC(=O)C1=C(O)C(=O)N(Cc2ccco2)C1c1ccc2c(c1)OCO2` (stereo not given), “inactive”.
Still for that read-out and setting: to `CCc1cc2c(SCC(=O)N(C)C3CCS(=O)(=O)C3)ncnc2s1` (stereo not given) belongs “inactive”; to `OC(CNCC1CCCO1)Cn1c2ccc(Br)cc2c2cc(Br)ccc21` (stereo not given), “inactive”; to `CCN1CCN(c2ccc(S(=O)(=O)N3CCCCC3)cc2NC(=O)c2cccc(F)c2)CC1`, “inactive”.
Consider `COC(=O)/C=C1\SC(=NC(=O)c2cccc(Cl)c2)NC1=O`, for which the molecule was classed as inactive.
Same read-out and setting: to `CCCc1ccc(OCc2ccc(C(=O)N3CCCC3)o2)cc1` belongs “inactive”; to `Cc1ccc(-c2csc3ncnc(NCCN4CCOCC4)c23)cc1`, “inactive”.
On the same count and under the same terms, to `Cn1c(=O)n(CCCO)c(=O)c2c1nc1n2CCCN1Cc1ccccc1` belongs “inactive”.
Take `O=C(NC1CC1)c1ccc2c(c1)N(Cc1ccc(Cl)cc1)CCS2`: the outcome was inactive.
The same measure, in the same setting: to `O=C(COc1ccccc1-c1ccccc1)NCc1ccco1` belongs “inactive”; to `CCOc1ccc2nc(NCCNC(=O)C3CC3)c(C)cc2c1`, “inactive”.

The values are drawn from PubChem BioAssay.
